The results in this text go back to ChEMBL document CHEMBL5325429, “Antibacterial and antibiofilm activity of permanently ionized quaternary ammonium fluoroquinolones” (Eur J Med Chem, 2023).

A word on the MIC: it is the lowest concentration that inhibits growth of the organism. The term CC50 denotes the concentration at which the toxic effect on the cells reaches its halfway point.

The test system of data set [1] is Staphylococcus aureus. Kind of data set: Antibacterial activity against Staphylococcus aureus ATCC 29213 assessed as bacterial growth inhibition incubated for 24 hrs by broth microdilution assay. The format is functional. The procedure, abridged: (§1)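 Broth microdilution per CLSI. Colonies from overnight Mueller Hinton agar were suspended in 0.9% saline, set by densitometer, and diluted in cation-adjusted MHB to 1×10^6 CFU/mL. This was mixed 1:1 with compound and incubated 24 h at 37 °C. A600 was read versus untreated control and checked visually. Screen at 50 μM; compounds with ≥80% inhibition went to MIC testing at 75–0.78 μM. […] Two independent experiments, three technical replicates each.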

Data set [2] deals with Pseudomonas aeruginosa. Kind of data set: Antibacterial activity against Pseudomonas aeruginosa ATCC 27853 assessed as bacterial growth inhibition incubated for 24 hrs by broth microdilution assay. The format is functional. The procedure, abridged: as §1
In data set [3] the test system is Pseudomonas aeruginosa. Kind of data set: Antibiofilm activity against Pseudomonas aeruginosa ATCC 15442 assessed as reduction in bacterial viability at 20 to 40 uM incubated for 18 hrs relative to control. It counts as functional. To be noted: dose 20-40 µM. The procedure, abridged:
(§2)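 Biofilm viability by resazurin. 10^6 CFU/mL TSB culture was exposed to compound (50x DMSO stock) for 18 h at 37 °C with shaking at 220 rpm. Biofilm was washed once with PBS and stained with resazurin (1:20 in PBS) in the dark at 37 °C for about 1 h (P. aeruginosa) or about 30 min (S. aureus). Fluorescence ex 560/em 590 is given as % of untreated control.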

The subject of data set [4] is Staphylococcus aureus. In words: Antibiofilm activity against Staphylococcus aureus assessed as inhibition of biofilm formation at 2.5 to 5 uM incubated for 18 hrs relative to control. The arrangement: scale not given: the % may be the effect or the level left. As to conditions: dose 2.5-5 µM.
For data set [5], the system named is Pseudomonas aeruginosa. Kind of data set: Antibiofilm activity against Pseudomonas aeruginosa ATCC 15442 assessed as reduction in bacterial biomass at 40 to 80 uM incubated for 18 hrs by crystal violet staining based assay relative to control. More on the design: scale not given: the % may be the effect or the level left. The format is functional. To be noted: dose 40-80 µM. The procedure, abridged: (§3)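 Pre-exposure biofilm: 10^6 CFU/mL TSB culture with compound (50x DMSO stock), 18 h at 37 °C, shaken at 220 rpm. After the resazurin read, biofilms were ethanol-fixed for 15 min, dried, and stained 5 min with 100x-diluted crystal violet. After two water washes, dye was solubilised in 96% ethanol for about 1 h and read at A595. Total biomass is expressed as % of untreated control.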

Data set [6] has as its system Staphylococcus aureus. Kind of data set: Antibiofilm activity against Staphylococcus aureus ATCC 25923 assessed as reduction in bacterial biomass at 50 uM incubated for 18 hrs. It counts as functional, organism-based. The method in brief:
as §3

Data set [7] relates to Pseudomonas aeruginosa. Kind of data set: Antibiofilm activity against Pseudomonas aeruginosa ATCC 15442 assessed as reduction in bacterial viability incubated for 18 hrs. The format is functional. The procedure, abridged: as §2
Data set [8] is described as follows: Cytotoxicity against mouse BALB/3T3 clone A31 cells upto 50 uM incubated for 48 hrs by celltiter glo luminescent assay. The format is toxicity, cell-based. As to conditions: balb/3t3 clone a31, 48 h.
The nature of data set [9]: Selectivity index, ratio of CC50 for cytotoxicity against mouse BALB/3T3 clone A31 cells to MIC for antibacterial activity against Pseudomonas aeruginosa ATCC 27853 assessed as bacterial growth inhibition. It counts as toxicity, cell-based. To be noted: read-out: Selectivity Index.
The test system of data set [10] is Staphylococcus aureus. Kind of data set: Antibiofilm activity against Staphylococcus aureus ATCC 25923 assessed as assessed as log 10 reduction in CFU at 200 uM incubated for 18 hrs. The format is functional. The procedure, abridged: (§4)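 Post-exposure CFU count. Biofilms were grown 18 h at 37 °C, 220 rpm, from a 10^6 CFU/mL TSB culture. Planktonic cells were removed, then compound (50x DMSO stock) in fresh TSB was added for a further 24 h. Wells were PBS-washed, scraped into PBS, serially diluted 10-fold and spotted on agar. After 24 h incubation, spots with 3–30 colonies were counted and reported as log10 cells/mL. Two experiments on different days, two technical replicates each.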

Data set [11] in a line: Cytotoxicity against mouse BALB/3T3 clone A31 cells incubated for 48 hrs by celltiter glo luminescent assay. The format is toxicity, cell-based.
Data set [12] has as its system Staphylococcus aureus. In words: Antibiofilm activity against Staphylococcus aureus ATCC 25923 assessed as reduction in bacterial biomass at 50 uM incubated for 18 hrs by crystal violet staining based assay relative to control. It counts as functional. More on the design: scale not given: the % may be the effect or the level left. The procedure, abridged:
as §3

The nature of data set [13]: Selectivity index, ratio of CC50 for cytotoxicity against mouse BALB/3T3 clone A31 cells to MIC for antibacterial activity against Staphylococcus aureus ATCC 29213 assessed as bacterial growth inhibition. As to conditions: read-out: Selectivity Index. It counts as toxicity, cell-based.
The test system of data set [14] is Staphylococcus aureus. Kind of data set: Antibiofilm activity against Staphylococcus aureus ATCC 25923 assessed as reduction in bacterial viability at 50 uM incubated for 18 hrs by resazurin staining based assay relative to control. (Resazurin is reduced to fluorescent resorufin, in cell work by metabolically active cells.)
The nature of data set [15]: Cytotoxicity against mouse BALB/3T3 clone A31 cells assessed as viable cells at 200 uM incubated for 48 hrs by celltiter glo luminescent assay relative to control. As to conditions: read-out: Activity. The format is toxicity, cell-based. (In general: ATP-based viability assays read luminescence as a measure of living cells.)
The test system of data set [16] is Pseudomonas aeruginosa. In words: Antibiofilm activity against Pseudomonas aeruginosa ATCC 15442 assessed as reduction in bacterial viability at 10 to 50 uM incubated for 18 hrs. The format is functional. As to conditions: dose 10-50 µM. The procedure, abridged: as §2
For data set [17], the system named is Pseudomonas aeruginosa. In words: Antibiofilm activity against Pseudomonas aeruginosa ATCC 15442 assessed as reduction in bacterial biomass incubated for 18 hrs by crystal violet staining based assay. The format is functional. The procedure, abridged: as §3
Data set [18] relates to Pseudomonas aeruginosa. In words: Antibiofilm activity against Pseudomonas aeruginosa ATCC 15442 assessed as reduction in biofilm formation at 5 to 25 uM incubated for 18 hrs relative to control. The format is functional. More on the design: scale not given: the % may be the effect or the level left. As to conditions: dose 5-25 µM. The method in brief: (§5)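 Pre-exposure biofilm assay. Inoculum: TSA colonies grown in TSB at 37 °C, 220 rpm, to OD 0.3–0.35, then diluted 100-fold to about 10^6 CFU/mL. Culture was mixed with compound (50x DMSO stock) and shaken at 220 rpm for 18 h at 37 °C. Biofilm was read by resazurin fluorescence (ex 560/em 590) and by crystal violet A595, as % of untreated control.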

Data set [19] deals with Pseudomonas aeruginosa. Kind of data set: Antibiofilm activity against Pseudomonas aeruginosa ATCC 15442 assessed as log 10 reduction in CFU at 200 uM incubated for 18 hrs. It counts as functional. The method in brief: as §4
Data set [20] concerns Pseudomonas aeruginosa. In words: Antibiofilm activity against Pseudomonas aeruginosa ATCC 15442 assessed as reduction in bacterial biomass at 10 to 50 uM incubated for 18 hrs by crystal violet staining based assay. It counts as functional, organism-based. As to conditions: dose 10-50 µM. The procedure, abridged: as §3
In data set [21] the test system is Pseudomonas aeruginosa. In words: Antibiofilm activity against Pseudomonas aeruginosa ATCC 15442 assessed as reduction in biofilm formation at 100 uM incubated for 18 hrs relative to control. The arrangement: scale not given: the % may be the effect or the level left. The format is functional. The procedure, abridged: as §5
Data set [22] relates to Pseudomonas aeruginosa. Kind of data set: Antibiofilm activity against Pseudomonas aeruginosa ATCC 15442 assessed as reduction in bacterial viability at 50 uM incubated for 18 hrs. The format is functional, organism-based. The procedure, abridged:
as §2

In data set [23] the test system is Pseudomonas aeruginosa. Kind of data set: Antibiofilm activity against Pseudomonas aeruginosa ATCC 15442 assessed as reduction in biofilm formation at 25 uM incubated for 18 hrs. It counts as functional, organism-based. The procedure, abridged:
as §5

In data set [24] the test system is Pseudomonas aeruginosa. Kind of data set: Antibiofilm activity against Pseudomonas aeruginosa ATCC 15442 assessed as reduction in bacterial viability at 2.5 to 320 uM incubated for 18 hrs. The format is functional, organism-based. To be noted: dose 2.5-320 µM. The procedure, abridged: as §2
The test system of data set [25] is Pseudomonas aeruginosa. In words: Antibiofilm activity against Pseudomonas aeruginosa ATCC 15442 assessed as reduction in bacterial viability at 200 uM incubated for 18 hrs. The format is functional, organism-based. The procedure, abridged: as §2
In data set [26] the test system is Pseudomonas aeruginosa. Kind of data set: Antibiofilm activity against Pseudomonas aeruginosa ATCC 15442 assessed as reduction in bacterial biomass at 2.5 to 320 uM incubated for 18 hrs by crystal violet staining based assay. The format is functional, organism-based. To be noted: dose 2.5-320 µM. The procedure, abridged:
as §3

In data set [27] the test system is Pseudomonas aeruginosa. In words: Antibiofilm activity against Pseudomonas aeruginosa ATCC 15442 assessed as reduction in bacterial biomass at 1 to 200 uM incubated for 18 hrs by crystal violet staining based assay. The format is functional, organism-based. As to conditions: dose 1-200 µM. The method in brief: as §3

Where a name gives a salt, the structure may show the parent alone. Active and inactive are the calls of the source. The calls are words filed in the database; no cut-off is given here.

Take `CCn1cc(C(=O)O)c(=O)c2cnc(N3CC[N+](C)(C)CC3)nc21`: the minimum inhibitory concentration (MIC) in data set [1] and in data set [2] was more than 50 µM in each case.
Take `CCn1cc(C(=O)O)c(=O)c2cc(F)c(N3CC[N+]4(CC3)CN3C(=N4)C(C(=O)O)=Cc4ccccc43)nc21.[I-]`: the Activity in data set [3], in [4] and in [5] was more than 90% throughout.
For the compound `C[N+]1(C)CCN(c2cc3c(cc2F)c(=O)c(C(=O)O)cn3C2CC2)CC1.[I-]`, the outcome in data set [6] and in [20] was inactive. Also, the MBIC in data set [7] came to 25 µM; in data set [17], 50 µM. Moreover, the MIC in [1] and in [2] was 6.25 µM in each case. In addition, the Activity entry in [8] is “Non-Toxic”; in data set [10] it was 2 log10CFU; in data set [12], 100%; in data set [14], 60%; in data set [16], 50%; in [18], more than 90%. The Activity in [19] came out at 2 log10CFU. Besides, the selectivity ratio in [9] and in data set [13] was more than 32 in each case. The CC50 at 48 h in data set [11] is more than 200 µM. Further, the viability at 48 h, 200 µM in data set [15] is 108%.
As to `O=C(O)C1=Cc2ccccc2N2C[N+]3(CCN(c4cc5c(cc4F)c(=O)c(C(=O)O)cn5C4CC4)CC3)N=C12.[I-]`, the Activity in data set [3], in [4] and in [5] was more than 90% throughout.
On to `CCn1cc(C(=O)O)c(=O)c2cc(F)c(N3CC[N+]4(CN5C(=N4)C(C(=O)O)=Cc4ccccc45)C(C)C3)c(F)c21.[I-]` (stereo unspecified), for which, in data set [4], the Activity is reported as more than 90%.
In the case of `CCn1cc(C(=O)O)c(=O)c2cc(F)c(N3CC[N+](C)(C)CC3)cc21`, the MIC is 25 µM in [1] and more than 50 µM in [2].
Regarding `C[N+]1(C)CCCN(c2cc3c(cc2F)c(=O)c(C(=O)O)cn3C2CC2)CC1.[I-]`, the outcome in data set [6] and in [20] was inactive. Besides, the Activity was more than 90% in [3]; more than 90% in data set [4]; “Non-Toxic” in data set [8]; 2 log10CFU in data set [10]; 100% in data set [12]; 60% in data set [14]. Further, the Activity in data set [16] was 50%; in [18], more than 90%; in [5], more than 90%; in data set [19], 2 log10CFU. Further, the MBIC worked out at 25 µM in [7] and 50 µM in data set [17]. For the same compound, the minimal inhibitory concentration (MIC) in [1] and in [2] was 6.25 µM in each case. In addition, the selectivity ratio in [9] and in data set [13] was more than 32 in each case. In data set [11], the CC50 at 48 h is more than 200 µM. Besides, the viability at 48 h, 200 µM in data set [15] came to 81.7%.
`O=C(O)C1=Cc2ccccc2N2C[N+]3(CCCN(c4cc5c(cc4F)c(=O)c(C(=O)O)cn5C4CC4)CC3)N=C12.[Cl-]` (stereo unspecified): the MIC in data set [1] and in data set [2] was 25 µM each time. Moreover, the Activity in [21] is reported as 80%; in data set [8] it was “Non-Toxic”; in data set [16], 50%; in data set [19], 2 log10CFU. Moreover, the outcome in data set [22] and in data set [23] was Active. Also, the selectivity ratio in data set [9] and in data set [13] was 6.4 in each case. This compound also returned a 50% cytotoxic concentration (CC50) at 48 h in data set [11] of 160 µM. For the same compound, the viability at 48 h, 200 µM in data set [15] stood at 1.55%. The result in data set [20] was inactive.
In the case of `CCn1cc(C(=O)O)c(=O)c2cc(F)c(N3CC[N+](C)(C)CC3)nc21`, the figures for the MIC in data set [1] and in [2] were 50 µM and more than 50 µM, respectively.
For `CCn1cc(C(=O)O)c(=O)c2cc(F)c(N3CC[N+](C)(C)C(C)C3)c(F)c21` (stereo unspecified), in that order: 25 µM and 75 µM.
Consider `O=C(O)c1cn(C2CC2)c2cc(N3CCNCC3)c(F)cc2c1=O` [CIPROFLOXACIN HYDROCHLORIDE], for which the result in data set [24], in [25] and in data set [26] was Active. The MIC in data set [1] was found to be 1.36 µM; in data set [2] it was 2.72 µM. Also, in data set [27], the outcome was inactive.
